Measurements from ChEMBL document CHEMBL1148681, “Synthesis and evaluation of (2-phenethyl-2H-1,2,3-triazol-4-yl)(phenyl)methanones as Kv1.5 channel blockers for the treatment of atrial fibrillation” (Bioorg Med Chem Lett, 2006).
Active and inactive are the calls of the source. No cut-off for these calls is given here.

Assays:
[1] = molecular target: T1, Potassium voltage-gated channel subfamily A member 5 (Homo sapiens, UniProt P22460); assay: Blockade of Kv1.5 channel expressed in LTK cells at 1 uM by patch clamp method; type: functional, cell-based
Summary of the method: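 Whole-cell patch clamp on Ltk- cells overexpressing Kv1.5, cultured 24–72 h and induced with dexamethasone for 24 h. Pipette solution was KCl/K2ATP/K4BAPTA/MgCl2/Hepes at pH 7.2; bath was NaCl/KCl/CaCl2/MgCl2/Hepes/glucose at pH 7.4. Cells were held at −70 mV and stepped to +60 mV for 1 s at 0.2 Hz. Current at pulse end was compared to control at 1 uM inhibitor.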

[2] = molecular target: T1, Potassium voltage-gated channel subfamily A member 5; assay: Blockade of Kv1.5 channel expressed in LTK cells by patch clamp method; type: functional, cell-based
Summary of the method: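 Dexamethasone-induced (24 h) Ltk- cells expressing Kv1.5 were recorded by series-resistance-compensated whole-cell patch clamp, with 1 s steps from −70 to +60 mV at 0.2 Hz (pH 7.2 pipette, pH 7.4 bath). After control currents stabilized, inhibitor was perfused at rising concentrations, each to maximal block. IC50 was obtained by nonlinear regression.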

[3] = system: Sus scrofa; assay: Increase in atrial effective refractory period in pig at 30 mg/kg after 15 mins; type: functional, Cardiac atrium
[4] = molecular target: Voltage-gated L-type calcium channel (Homo sapiens, UniProt Q13936+Q13698+Q01668+O60840); assay: Inhibition of L type calcium channel; type: protein assay
[5] = system: Sus scrofa; assay: Effect on ventricular effective refractory period in pig at 30 mg/kg after 15 mins; type: functional, organism-based; design: dose 30 mg/kg; conditions: Cardiac ventricle
[6] = molecular target: Voltage-gated inwardly rectifying potassium channel KCNH2 (Homo sapiens, UniProt Q12809); assay: Inhibition of hERG; type: toxicity
[7] = molecular target: Potassium voltage-gated channel subfamily A member 3 (Homo sapiens) (UniProt P22001); assay: Inhibition of Kv1.3 channel
Sequence of Potassium voltage-gated channel subfamily A member 3 (Homo sapiens) (P22001 whole entry): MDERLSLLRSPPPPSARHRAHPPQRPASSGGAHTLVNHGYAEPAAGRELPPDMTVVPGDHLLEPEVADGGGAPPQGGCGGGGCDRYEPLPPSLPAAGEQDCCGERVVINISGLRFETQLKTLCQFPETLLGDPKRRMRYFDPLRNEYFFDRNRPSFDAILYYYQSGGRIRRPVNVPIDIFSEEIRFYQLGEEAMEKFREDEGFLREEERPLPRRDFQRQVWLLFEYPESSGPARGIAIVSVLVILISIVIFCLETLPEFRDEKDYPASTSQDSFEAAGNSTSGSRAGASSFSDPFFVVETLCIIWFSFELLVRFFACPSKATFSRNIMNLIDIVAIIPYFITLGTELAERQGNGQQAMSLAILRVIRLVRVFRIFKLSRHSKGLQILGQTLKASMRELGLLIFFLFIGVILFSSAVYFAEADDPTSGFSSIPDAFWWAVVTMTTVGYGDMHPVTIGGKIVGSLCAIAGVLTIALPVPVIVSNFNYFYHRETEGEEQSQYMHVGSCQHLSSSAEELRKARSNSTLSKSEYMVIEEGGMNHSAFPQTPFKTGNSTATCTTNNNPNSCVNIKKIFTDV

T1 sequence (P22460 whole entry): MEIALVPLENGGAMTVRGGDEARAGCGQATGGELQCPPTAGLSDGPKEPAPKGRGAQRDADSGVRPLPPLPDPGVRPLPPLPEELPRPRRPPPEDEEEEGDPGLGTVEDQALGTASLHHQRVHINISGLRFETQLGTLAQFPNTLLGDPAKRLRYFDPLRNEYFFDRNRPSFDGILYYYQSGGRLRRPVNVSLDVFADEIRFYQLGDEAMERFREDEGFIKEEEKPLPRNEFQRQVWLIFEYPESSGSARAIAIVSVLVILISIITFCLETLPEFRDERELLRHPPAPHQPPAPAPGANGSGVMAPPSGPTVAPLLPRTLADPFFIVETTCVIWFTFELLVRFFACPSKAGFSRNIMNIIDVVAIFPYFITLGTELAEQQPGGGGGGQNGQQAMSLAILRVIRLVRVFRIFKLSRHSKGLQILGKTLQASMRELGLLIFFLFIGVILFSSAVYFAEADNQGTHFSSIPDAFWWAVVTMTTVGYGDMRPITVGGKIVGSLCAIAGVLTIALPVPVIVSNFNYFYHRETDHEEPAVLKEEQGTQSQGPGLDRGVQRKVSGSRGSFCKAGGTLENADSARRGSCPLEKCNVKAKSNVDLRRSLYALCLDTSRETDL
Sequence of Voltage-gated inwardly rectifying potassium channel KCNH2 (Q12809 whole entry): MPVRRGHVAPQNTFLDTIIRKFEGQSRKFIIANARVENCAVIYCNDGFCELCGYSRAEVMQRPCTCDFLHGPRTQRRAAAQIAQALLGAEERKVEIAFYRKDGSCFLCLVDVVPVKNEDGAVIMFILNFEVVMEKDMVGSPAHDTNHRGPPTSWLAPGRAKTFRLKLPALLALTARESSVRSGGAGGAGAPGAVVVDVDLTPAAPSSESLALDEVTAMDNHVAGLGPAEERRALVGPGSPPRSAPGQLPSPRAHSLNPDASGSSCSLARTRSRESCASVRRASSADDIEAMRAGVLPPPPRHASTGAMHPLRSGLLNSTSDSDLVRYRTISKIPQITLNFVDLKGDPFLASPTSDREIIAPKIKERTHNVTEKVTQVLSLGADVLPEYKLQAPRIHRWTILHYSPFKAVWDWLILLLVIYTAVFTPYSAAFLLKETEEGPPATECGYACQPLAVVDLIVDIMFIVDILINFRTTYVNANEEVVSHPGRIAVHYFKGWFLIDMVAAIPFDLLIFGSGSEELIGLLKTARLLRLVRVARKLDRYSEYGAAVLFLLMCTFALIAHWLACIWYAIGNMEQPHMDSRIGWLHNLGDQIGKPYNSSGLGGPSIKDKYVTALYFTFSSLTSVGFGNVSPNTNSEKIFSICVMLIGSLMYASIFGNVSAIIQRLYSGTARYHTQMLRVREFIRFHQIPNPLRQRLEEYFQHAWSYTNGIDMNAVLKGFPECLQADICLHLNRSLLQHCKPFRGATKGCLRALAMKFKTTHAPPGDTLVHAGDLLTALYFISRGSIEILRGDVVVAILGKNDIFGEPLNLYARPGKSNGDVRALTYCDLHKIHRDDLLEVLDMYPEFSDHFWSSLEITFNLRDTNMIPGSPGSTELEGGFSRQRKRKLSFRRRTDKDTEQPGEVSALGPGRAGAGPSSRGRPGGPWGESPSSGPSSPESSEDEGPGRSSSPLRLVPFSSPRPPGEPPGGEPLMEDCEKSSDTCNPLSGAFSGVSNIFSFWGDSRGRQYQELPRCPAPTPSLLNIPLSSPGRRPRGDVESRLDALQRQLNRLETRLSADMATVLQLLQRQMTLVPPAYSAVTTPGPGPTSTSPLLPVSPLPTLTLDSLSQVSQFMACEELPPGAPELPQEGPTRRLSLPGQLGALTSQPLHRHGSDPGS

COc1ccc(CCn2ncc(C(=O)c3ccc(Cl)c(Cl)c3)n2)cc1 showed an Activity [1] of 88%.
In the case of COc1ccc(CCN2C(=O)CSC2c2ccc(C)c(C)c2)cc1 (configuration not stated), the IC50 [2] is reported as 137 nM.
COc1ccc(CCn2cc(C(=O)c3ccc(C)c(C)c3)nn2)cc1 was tested, and the Activity [2] was “inactive”.
COc1ccc(CCn2ncc(C(=O)c3ccc(C(C)C)cc3)n2)cc1 gave an Activity [1] of 97%.
COc1ccc(CCn2ncc(C(=O)c3ccc(Cl)cc3)n2)cc1 gave an Activity [1] of 85%.
CCc1ccc(C(=O)c2cnn(CCc3ccc(OC)cc3)n2)cc1 gave an Activity [1] of 86%.
For COc1ccc(CCn2ncc(C(=O)c3ccc(N(C)C)cc3)n2)cc1, the Activity [1] was 99%.
With COc1ccc(CCn2ncc(C(=O)c3ccc(OC)cc3)n2)cc1 the Activity [1] was 84%.
Molecule COc1ccc(CCn2ncc(C(=O)c3ccc(N(C)C)cc3OC)n2)cc1 has an Activity [1] of 0%.
For COc1ccc(CCn2ncc(C(=O)c3ccc(C)c(C)c3)n2)cc1, the Activity [3] was 12%, the Activity [1] was 90% and the Activity [4] was 26 µM. The Activity [5] was “inactive”, the IC50 [2] was 294 nM and the Activity [6] was over 50 µM. The Activity [7] was 10.1 µM.
For COc1ccc(CCn2ncc(C(=O)c3ccccc3Cl)n2)cc1, the Activity [1] was 22%.
